The chains are these.
B1: NELF-E aptamer (parent)
chain: CCCAACGACUGCCGAGCGAGAUUACGCUUGAGCGCCCCACUGAGGAUGCCCACGGGCGAUUGGGGCACGG

The data set covers variants of B1. Nature of the data set: HiTS-RAP. The following applies: with NELF-E (Drosophila). The method, boiled down:
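Aptamer DNA templates carrying a T7 promoter and ter site were sequenced on an Illumina GAIIx flowcell, then transcribed in situ by T7 RNA polymerase and halted by GST-Tus (30 minutes, 37°C). Clusters were imaged after 30-minute room-temperature equilibration with NELF-E-mOrange at 0.064 to 1000 nM in HEPES binding buffer, and only the first binding curve was used. Intensities were normalised to sequencing intensity and averaged per sequence. Kd came from weighted Hill fits, keeping fits with variance below 1,000,000.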
What is called Kd is the equilibrium constant for the complex coming apart. For the variant CCCAACGACUGCCGAGCGAGAUUACGCUUGGGCGCCCCACUGAGGAUGCCUACGGGCGAUUGGGGCACGG [A31G C51U], the dissociation constant Kd is 7.88 nM. The same measure for CCCAACGACUGCCGAGCGAGAUUACGCUGGAGCGCCCCACUGAGGAUGCCCACGGGCGAUUGGGUCACGG [U29G G65U]: 6.57 nM; for CCCAACGACUGCCGAGCGAGAUUACGCUGGAGCGCCCCACUGAGGAUGCCCACGGGCGAUUGGGACACGG [U29G G65A]: 4.59 nM; for CCCAACGACUGCCGAGCGAGAUUACGCUGGAGCGCCCCACUGAGGAUGCCAACGGGCGAUUGGGGCACGG [U29G C51A]: 8.11 nM. The same measure for CCCAACGACUGCCGAGCGAGAUUACGCUGGAGCGCCCCACUGAGGAUGCCGACGGGCGAUUGGGGCACGG [U29G C51G]: 4.37 nM; for CCCAACGACUGCCGAGCGAGAUUACGCUGGAGCGCCCCACUGAGGAUGCCUACGGGCGAUUGGGGCACGG [U29G C51U]: 8.19 nM; for CCCAACGACUGCCGAGCGAGAUUACGCUGGAGCGCCCCACUGAGGAUGCCCACGGUCGAUUGGGGCACGG [U29G G56U]: 5.44 nM. In the case of CCCAACGACUGCCGAGCGAGAUUACGCUGGAGCGCCCCACUGAGGAUGCCCACGGACGAUUGGGGCACGG [U29G G56A], the Kd is 5.64 nM. As to CCCAACGACUGCCGAGCGAGAUUACGCUUGGGCGCCCCACUGAGGAUGCCCACAGGCGAUUGGGGCACGG [A31G G54A], the Kd turned out to be 18.4 nM. The figure for CCCAACGACUGCCGAGCGAGAUUACGCUGGAGCGCCCCACUGAGGAUGCCCACGGGCUAUUGGGGCACGG [U29G G58U] is 8.12 nM; for CCCAACGACUGCCGAGCGAGAUUACGCUGGAGCGCCCCACUGAGGAUGCCCACUGGCGAUUGGGGCACGG [U29G G54U] it is 6.72 nM. For the variant CCCAACGACUGCCGAGCGAGAUUACGCUGGAGCGCCCCACUGAGGAUGCCCACAGGCGAUUGGGGCACGG [U29G G54A], the dissociation constant (Kd) is 13.1 nM. As to CCCAACGACUGCCGAGCGAGAUUACGCUUGUGCGCCCCUCUGAGGAUGCCCACGGGCGAUUGGGGCACGG [A31U A39U], the Kd amounted to 38.1 nM. In the case of CCCAACGACUGCCGAGCGAGAUUACGCUGGAGCGCCCCACUGAGGAGGCCCACGGGCGAUUGGGGCACGG [U29G U47G], the Kd amounted to 6.21 nM. The same measure for CCCAACGACUGCCGAGCGAGAUUACGCUGGAGCGCCCCACUGAGGAAGCCCACGGGCGAUUGGGGCACGG [U29G U47A]: 11.1 nM; for CCCAACGACUGCCGAGCGAGAUUACGCUGGAGCGCCCCAUUGAGGAUGCCCACGGGCGAUUGGGGCACGG [U29G C40U]: 56.1 nM. Consider CCCAACGACUGCCGAGCGAGAUUACGCUUGUGCGCCCCACGGAGGAUGCCCACGGGCGAUUGGGGCACGG [A31U U41G], for which the dissociation constant Kd was 7.78 nM.

Take CCCAACGACUGCCGAGCGAGAUUACGCUGGAGCGCCCCACUGAGGAUGCCCACGGGCGAUAGGGGCACGG [U29G U61A]: the equilibrium dissociation constant (Kd) amounted to 28.1 nM. The same measure for CCCAACGACUGCCGAGCGAGAUUACGCUGGAGCGCCCCACUGAGGAUGCCCACGGGCGAUCGGGGCACGG [U29G U61C]: 59.2 nM. The same measure for CCCAACGACUGCCGAGCGAGAUUACGCUGGAGCGCCCCACUGAGGAUGCCCACGGGCGAUGGGGGCACGG [U29G U61G]: 14.4 nM. The same measure for CCCAACGACUGCCGAGCGAGAUUACGCUGGAGCGCCCCACUGAGGAUGCCCACGAGCGAUUGGGGCACGG [U29G G55A]: 7.74 nM; for CCCAACGACUGCCGAGCGAGAUUACGCUGGAGCGCCCCACUGAGGAUGCCCACGUGCGAUUGGGGCACGG [U29G G55U]: 6.64 nM. In the case of CCCAACGACUGCCGAGCGAGAUUACGCUGGAGCGCCCCACUGAGGAUGCCCACGCGCGAUUGGGGCACGG [U29G G55C], the equilibrium dissociation constant (Kd) came to 5.81 nM. Take CCCAACGACUGCCGAGCGAGAUUACGCUGGAGCGCCCCACUGAGGAUGCCCACGGGCGAUUGUGGCACGG [U29G G63U]: the dissociation constant Kd turned out to be 12.4 nM. The figure for CCCAACGACUGCCGAGCGAGAUUACGCUGGAGCGCCCCACUGAGGAUGCCCACGGGCGAUUGAGGCACGG [U29G G63A] is 11.4 nM; for CCCAACGACUGCCGAGCGAGAUUACGCUUUAGCGCCCCACUGAGGAUGCCCACGGGCGAUUGGGGCACGG [G30U] it is 5.41 nM. The figure for CCCAACGACUGCCGAGCGAGAUUACGCUUAAGCGCCCCACUGAGGAUGCCCACGGGCGAUUGGGGCACGG [G30A] is 4.41 nM; for CCCAACGACUGCCGAGCGAGAUUACGCUUCAGCGCCCCACUGAGGAUGCCCACGGGCGAUUGGGGCACGG [G30C] it is 6.15 nM. As for CCCAACGACUGCCGAGCGAGAUUACGCUGGAGCGCCCCACUGAGGAUGUCCACGGGCGAUUGGGGCACGG [U29G C49U], the Kd was determined as 22.4 nM. The figure for CCCAACGACUGCCGAGCGAGAUUACGCUUGGGCGCCCCACUGAGGAUGCCCACGGGCGAUUGGAGCACGG [A31G G64A] is 10.8 nM. The same measure for CCCAACGACUGCCGAGCGAGAUUACGCUUGGGCGCCCCACGGAGGAUGCCCACGGGCGAUUGGGGCACGG [A31G U41G]: 6.51 nM. The figure for CCCAACGACUGCCGAGCGAGAUUACGCUUGAACGCCCCACUGAGGAUGCCCACGGGCGAUUGGGGCACGG [G32A] is 4.35 nM; for CCCAACGACUGCCGAGCGAGAUUACGCUUGGGCGCCCCACUGAGGAUGCCCACGAGCGAUUGGGGCACGG [A31G G55A] it is 9.56 nM. With CCCAACGACUGCCGAGCGAGAUUACGCUGGAGCGCCCCACUGAGGAUGCCCACGGGCGACUGGGGCACGG [U29G U60C], the Kd turned out to be 11.4 nM. The same measure for CCCAACGACUGCCGAGCGAGAUUACGCUGGAGCGCCCCACUGAGGAUGCCCACGGGCGAAUGGGGCACGG [U29G U60A]: 13.2 nM; for CCCAACGACUGCCGAGCGAGAUUACGCUGGAGCGCCCCACUGAUGAUGCCCACGGGCGAUUGGGGCACGG [U29G G44U]: 8.78 nM; for CCCAACGACUGCCGAGCGAGAUUACGCUGGAGCGCCCCACUGAAGAUGCCCACGGGCGAUUGGGGCACGG [U29G G44A]: 94.7 nM. The figure for CCCAACGACUGCCGAGCGAGAUUACGCUUGGGCGCCCCACUGAGGAUGCCCUCGGGCGAUUGGGGCACGG [A31G A52U] is 21.5 nM.

For the origin of these results see the RNAGym collection of RNA variant scans (doi:10.1038/nmeth.2970).
